Source: ChEMBL document CHEMBL4014272, “Design, synthesis, biological evaluation, molecular docking and QSAR studies of 2,4-dimethylacridones as anticancer agents” (Eur J Med Chem, 2017)

Experiments:
ABCB1 (P-glycoprotein) = ABCB1 (P-glycoprotein) (Homo sapiens, UniProt P08183); test: Displacement of [3H]-azidopine from ABCB1 in human KBV1 cell membranes at IC50 incubated for 20 mins in dark followed by irradiation of UV-light measured after 20 mins by SDS-PAGE based autoradiography relative to control; conditions: probe [3H]-azidopine
ABCB1 (P-glycoprotein), sequence (P08183 whole entry): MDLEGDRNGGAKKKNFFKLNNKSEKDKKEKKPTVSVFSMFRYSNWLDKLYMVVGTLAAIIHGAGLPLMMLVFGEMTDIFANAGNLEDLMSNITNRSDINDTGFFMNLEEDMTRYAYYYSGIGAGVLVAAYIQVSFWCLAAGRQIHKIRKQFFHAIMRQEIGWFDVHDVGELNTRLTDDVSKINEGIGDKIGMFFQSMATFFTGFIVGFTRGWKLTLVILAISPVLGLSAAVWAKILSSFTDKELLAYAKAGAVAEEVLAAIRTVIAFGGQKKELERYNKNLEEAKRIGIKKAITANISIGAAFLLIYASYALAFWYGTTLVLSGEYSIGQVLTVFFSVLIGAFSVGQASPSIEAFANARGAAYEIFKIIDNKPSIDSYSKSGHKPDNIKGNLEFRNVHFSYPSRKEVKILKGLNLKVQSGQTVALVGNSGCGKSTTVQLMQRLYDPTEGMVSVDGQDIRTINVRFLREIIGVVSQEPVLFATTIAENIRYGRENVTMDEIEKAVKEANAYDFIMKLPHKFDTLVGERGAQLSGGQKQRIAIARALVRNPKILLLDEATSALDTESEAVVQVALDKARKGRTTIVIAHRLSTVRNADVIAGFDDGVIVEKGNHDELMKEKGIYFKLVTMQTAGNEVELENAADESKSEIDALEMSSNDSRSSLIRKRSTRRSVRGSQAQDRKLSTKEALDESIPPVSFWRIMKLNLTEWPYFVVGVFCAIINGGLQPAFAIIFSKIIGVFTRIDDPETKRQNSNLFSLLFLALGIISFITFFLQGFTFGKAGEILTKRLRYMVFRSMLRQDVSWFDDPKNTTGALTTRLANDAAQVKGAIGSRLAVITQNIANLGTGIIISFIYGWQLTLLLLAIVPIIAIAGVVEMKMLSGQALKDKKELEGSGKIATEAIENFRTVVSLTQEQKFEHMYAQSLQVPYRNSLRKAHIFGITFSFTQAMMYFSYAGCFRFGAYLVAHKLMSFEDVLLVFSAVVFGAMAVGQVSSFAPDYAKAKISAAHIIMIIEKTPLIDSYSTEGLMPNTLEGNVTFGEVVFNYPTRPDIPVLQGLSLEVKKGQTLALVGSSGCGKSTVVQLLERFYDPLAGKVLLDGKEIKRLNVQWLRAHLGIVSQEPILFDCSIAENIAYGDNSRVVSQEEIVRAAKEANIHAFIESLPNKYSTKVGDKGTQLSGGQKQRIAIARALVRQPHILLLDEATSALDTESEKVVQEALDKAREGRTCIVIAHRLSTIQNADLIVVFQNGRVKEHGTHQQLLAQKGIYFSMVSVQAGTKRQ

MCF7 = test: Growth inhibition of human MCF7 cells after 48 hrs by SRB assay; type: functional, cell-based; conditions: MCF7, 48 h
In short: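 MCF-7 cells in RPMI 1640 with glutamine and 10% fetal calf serum, 37 °C, 5% CO2. Log-phase cells plated, attached 24 h, then exposed to varying compound concentrations for 48 h; ethanol vehicle controls. Survival by SRB, absorbance 540 nm versus control; each dilution in triplicate, IC50 from mean of triplicates.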

NCI/ADR-RES = test: Growth inhibition of human MCF7/ADR cells after 48 hrs by SRB assay; type: functional, cell-based
In short: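 Doxorubicin-selected MCF-7/ADR cells maintained under doxorubicin, grown in RPMI 1640 with glutamine and 10% fetal calf serum, 37 °C, 5% CO2. Log-phase cells plated, attached 24 h, exposed to varying compound concentrations for 48 h; ethanol vehicle controls. Survival by SRB absorbance versus control; triplicate readings averaged for IC50.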

[1] = target: ATP-dependent translocase ABCB1 (Homo sapiens, UniProt P08183); test: Inhibition of ABCB1 in human MCF7/ADR cells assessed as potentiation of vinblastine-induced cytotoxicity at IC10 after 7 days by SRB assay relative to vinblastine alone; type: cell-based; conditions: 168 h
ATP-dependent translocase ABCB1, sequence (P08183 whole entry): as above
In short: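 Doxorubicin-maintained MCF-7/ADR cells given vinblastine (0-100 nM, continuous 7 days per results text; methods state 0-15 nM for 48 h) alone or with modulator at its IC10. Survival by SRB versus ethanol vehicle control; vinblastine IC50 with modulator compared to vinblastine alone; triplicates averaged.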

inhibition at 20 min (ABCB1 (P-glycoprotein)) | IC50 (MCF7) | SMILES | IC50 (NCI/ADR-RES) | inhibition (INH) [1] | fold change (FC) [1]
55% | 4 µM | Cc1cc(C)c2c(c1)c(=O)c1ccccc1n2CCCCN(CCO)CCO | 5.21 µM | Active | 
42% | 30.1 µM | Cc1cc(C)c2c(c1)c(=O)c1ccccc1n2CCCCN1CCCCC1 | 36.3 µM |  | 
28% |  | Cc1cc(C)c2c(c1)c(=O)c1ccccc1n2CCCCl |  |  | 
46% | 50.2 µM | Cc1cc(C)c2c(c1)c(=O)c1ccccc1n2CCCN1CCN(C)CC1 | 53.5 µM |  | 4.75
54% | 8.3 µM | CCN(CC)CCCCn1c2ccccc2c(=O)c2cc(C)cc(C)c21 | 9.1 µM | Active | 
36% | 29.1 µM | CCN(CC)CCCn1c2ccccc2c(=O)c2cc(C)cc(C)c21 | 34.2 µM |  | 10.48
58% | 2 µM | Cc1cc(C)c2c(c1)c(=O)c1ccccc1n2CCCCN1CCN(CCO)CC1 | 2.56 µM | Active | 
52% | 12 µM | Cc1cc(C)c2c(c1)c(=O)c1ccccc1n2CCCN1CCN(CCO)CC1 | 15.1 µM |  | 16.74
33% | 79 µM | Cc1cc(C)c2[nH]c3ccccc3c(=O)c2c1 | 82.1 µM |  | 1.4
34% | 58 µM | Cc1cc(C)c2c(c1)c(=O)c1ccccc1n2CCCN1CCCCC1 | 61.7 µM |  | 7.17
36% | 20 µM | Cc1cc(C)c2c(c1)c(=O)c1ccccc1n2CCCCN1CCOCC1 | 21.8 µM | Active | 
40% | 19.1 µM | Cc1cc(C)c2c(c1)c(=O)c1ccccc1n2CCCN(CCO)CCO | 22.8 µM |  | 9.7
26% | 59.2 µM | Cc1cc(C)c2c(c1)c(=O)c1ccccc1n2CCCN1CCOCC1 | 65.3 µM |  | 6.4
43% | 14.5 µM | Cc1cc(C)c2c(c1)c(=O)c1ccccc1n2CCCCN1CCN(C)CC1 | 16.2 µM |  | 
36% |  | Cc1cc(C)c2c(c1)c(=O)c1ccccc1n2CCCCCl |  |  | 
 |  | COc1cccc2c1C(=O)c1c(O)c3c(c(O)c1C2=O)C[C@@](O)(C(C)=O)C[C@@H]3O[C@H]1C[C@H](N)[C@H](O)[C@H](C)O1 [DAUNORUBICIN] | 7.12 µM |  | 
61% |  | COc1ccc(CCN(C)CCCC(C#N)(c2ccc(OC)c(OC)c2)C(C)C)cc1OC (stereo unspecified) [VERAPAMIL] |  |  | 
 | 0.003 to 0.0032 µM | CC[C@]1(O)C[C@@H]2CN(CCc3c([nH]c4ccccc34)[C@@](C(=O)OC)(c3cc4c(cc3OC)N(C)[C@H]3[C@@](O)(C(=O)OC)[C@H](OC(C)=O)[C@]5(CC)C=CCN6CC[C@]43[C@@H]65)C2)C1 [VINBLASTINE] | 0.0106 to 0.0693 µM |  | 
